Series [1] has as its target T1, UDP-glucuronosyltransferase 1A8 (Homo sapiens, UniProt Q9HAW9).
T1 sequence (Q9HAW9 whole entry): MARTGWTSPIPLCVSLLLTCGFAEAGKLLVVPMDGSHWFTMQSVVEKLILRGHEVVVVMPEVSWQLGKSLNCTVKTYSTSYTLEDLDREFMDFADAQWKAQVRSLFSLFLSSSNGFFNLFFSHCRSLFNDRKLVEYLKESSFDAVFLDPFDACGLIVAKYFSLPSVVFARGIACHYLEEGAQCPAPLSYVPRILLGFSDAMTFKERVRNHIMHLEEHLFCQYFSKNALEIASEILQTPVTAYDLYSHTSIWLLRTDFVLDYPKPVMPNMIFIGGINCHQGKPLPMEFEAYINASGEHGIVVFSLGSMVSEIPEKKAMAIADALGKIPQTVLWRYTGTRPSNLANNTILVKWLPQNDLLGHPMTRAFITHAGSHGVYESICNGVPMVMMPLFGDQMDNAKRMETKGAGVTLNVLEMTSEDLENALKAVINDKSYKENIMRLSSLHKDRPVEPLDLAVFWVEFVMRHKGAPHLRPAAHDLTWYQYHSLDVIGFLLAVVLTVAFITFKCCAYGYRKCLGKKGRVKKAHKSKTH
Nature of the series: Drug metabolism assessed as human UGT1A8-mediated N'-glucuronide-triclocarban formation expressed in baculovirus infected insect sf9 cells incubated for 5 mins prior to UDPGA addition measured after 5 to 30 mins by LC-UV analysis. Format: ADME. Summed up:
(§1)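 Microsomes or UGT Supersomes (5 µg protein) were held 15 min on ice with alamethicin in 100 mM potassium phosphate pH 7.4. TCC was added at 10 µM (2% DMSO) with 10 mM MgCl2 and 10 mM saccharolactone, pre-warmed 5 min at 37 °C, then started with UDPGA. Samples at 5, 10, 15 and 30 min were quenched in ACN. Product was read by LC-UV at 265 nm; rate came from regression over time, three incubations.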

A short description of series [2]: Drug metabolism in cynomolgus monkey liver microsomes assessed as N-glucuronide-triclocarban formation incubated for 5 mins prior to UDPGA addition measured after 5 to 30 mins by LC-UV analysis. Format: ADME, Macaca fascicularis. The gist of the method: as §1
For series [3], the target named is T2, UDP-glucuronosyltransferase 1A9 (Homo sapiens, UniProt O60656).
T2 sequence (O60656 whole entry): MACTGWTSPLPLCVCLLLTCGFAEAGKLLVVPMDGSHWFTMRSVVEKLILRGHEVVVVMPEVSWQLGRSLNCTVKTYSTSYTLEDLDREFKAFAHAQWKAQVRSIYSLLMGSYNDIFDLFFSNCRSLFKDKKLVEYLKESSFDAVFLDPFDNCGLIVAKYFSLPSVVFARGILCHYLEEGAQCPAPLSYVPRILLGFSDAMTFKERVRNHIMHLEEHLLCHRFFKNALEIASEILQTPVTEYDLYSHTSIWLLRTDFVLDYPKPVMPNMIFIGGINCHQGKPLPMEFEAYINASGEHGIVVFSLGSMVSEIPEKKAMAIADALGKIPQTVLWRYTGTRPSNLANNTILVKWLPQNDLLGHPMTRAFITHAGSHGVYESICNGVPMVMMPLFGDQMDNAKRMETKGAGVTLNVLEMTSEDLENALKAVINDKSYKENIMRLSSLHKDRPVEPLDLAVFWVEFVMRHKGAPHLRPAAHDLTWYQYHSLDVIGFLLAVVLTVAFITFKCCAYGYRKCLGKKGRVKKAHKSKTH
Briefly: Drug metabolism assessed as human UGT1A9-mediated N-glucuronide-triclocarban formation expressed in baculovirus infected insect sf9 cells incubated for 5 mins prior to UDPGA addition measured after 30 mins by LC-ESI-MS analysis. The format is ADME. To be noted: sf9, 0.5 h. The gist of the method: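 TCC was incubated at 10 µM (2% DMSO) in 100 mM phosphate pH 7.4 with alamethicin-treated microsomes or Supersomes, 10 mM MgCl2 and 10 mM saccharolactone. After 5 min pre-incubation at 37 °C, UDPGA was added to start the reaction. Protein was raised up to 2 mg/mL. Samples were quenched in ACN with 1 µM DCC internal standard, centrifuged, and N-glucuronides detected by LC-ESI-MS/MS in SRM mode.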

The subject of series [4] is Liver microsome. Nature of the series: Drug metabolism in Sprague-Dawley rat liver microsomes assessed as N'-glucuronide-triclocarban formation incubated for 5 mins prior to UDPGA addition measured after 5 to 30 mins by LC-UV analysis. The format is ADME. Summed up:
as §1

A short description of series [5]: Drug metabolism in human kidney microsomes assessed as N'-glucuronide-triclocarban formation incubated for 5 mins prior to UDPGA addition measured after 5 to 30 mins by LC-UV analysis. The format is ADME. The gist of the method: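 Pooled human kidney or liver microsomes (liver: 25 mixed-gender donors), 5 µg protein, in 200 µL 100 mM potassium phosphate pH 7.4. Alamethicin pre-treated on ice 15 min. Final 10 µM TCC (2% DMSO), with 10 mM MgCl2 and 10 mM saccharolactone, preincubated 5 min at 37 °C. Started with UDPGA (20 mM stock). Sampled at 5, 10, 15 and 30 min into ACN containing 1 µM DCC internal standard.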

The target of series [6] is T3, UDP-glucuronosyltransferase 2B4 (Homo sapiens, UniProt P06133).
T3 sequence (P06133 whole entry): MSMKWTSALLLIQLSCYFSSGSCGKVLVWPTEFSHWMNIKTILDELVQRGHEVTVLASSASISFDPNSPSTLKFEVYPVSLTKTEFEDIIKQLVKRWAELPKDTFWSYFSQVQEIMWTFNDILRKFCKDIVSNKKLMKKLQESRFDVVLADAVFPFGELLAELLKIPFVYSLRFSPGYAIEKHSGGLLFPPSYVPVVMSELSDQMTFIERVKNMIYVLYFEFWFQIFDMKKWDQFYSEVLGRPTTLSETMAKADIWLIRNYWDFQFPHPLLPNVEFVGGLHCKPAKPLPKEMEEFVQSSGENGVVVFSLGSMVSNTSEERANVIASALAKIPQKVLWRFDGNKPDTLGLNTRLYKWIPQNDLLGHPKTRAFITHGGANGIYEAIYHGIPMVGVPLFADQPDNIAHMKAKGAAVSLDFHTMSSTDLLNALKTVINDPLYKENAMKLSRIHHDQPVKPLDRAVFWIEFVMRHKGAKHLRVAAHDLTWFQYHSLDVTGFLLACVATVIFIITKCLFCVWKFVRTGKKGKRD
Nature of the series: Drug metabolism assessed as human UGT2B4-mediated N-glucuronide-triclocarban formation expressed in baculovirus infected insect sf9 cells incubated for 5 mins prior to UDPGA addition measured after 5 to 30 mins by LC-UV analysis. The format is ADME. Summed up: as §1

Series [7] deals with Liver microsome. Nature of the series: (§2) Drug metabolism in human liver microsomes after 30 mins by LC-ESI-MS analysis. The format is ADME. The note with it: microsomes, 0.5 h. Summed up:
(§3)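 2'-OH-TCC at 0.2, 0.5, 1, 2, 3, 5, 10 and 50 µM incubated with liver microsomes (alamethicin, MgCl2, saccharolactone, UDPGA; 37 °C), sampled at 5, 10, 15 and 30 min. Samples ≥5 µM diluted 1:9 in ACN; LC-ESI-MS. KM and vmax fitted from rate vs concentration; intrinsic clearance derived from these; mean and SD of three.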
(In general: Liver microsomes are vesicles of endoplasmic reticulum, rich in cytochrome P450 enzymes.)

Series [8] can be described thus: as §2. The note with it: liver microsomes. The format is ADME. Summed up:
as §3

What is called Vmax is the rate approached at saturating substrate. Usually Km stands for the concentration of substrate that gives half-maximal velocity.

For `O=C(Nc1ccc(Cl)cc1)Nc1ccc(Cl)c(Cl)c1` [TRICLOCARBAN], the Drug metabolism result in series [1] is given as “metabolite_not_detected”; in series [2] it was “metabolite_not_detected”; in series [3], “metabolite_detected”; with Liver microsome [4], “metabolite_not_detected”; in series [5] it was “metabolite_not_detected”; in series [6] it was “metabolite_not_detected”.
For the compound `O=C(Nc1ccc(Cl)c(Cl)c1)Nc1ccc(Cl)cc1O`, the Vmax in the series on Liver microsome [7] came to 5.37 nmol/min/mg. The Km at 0.5 h in series [8] is 3.08 µM.

The record behind these values is ChEMBL document CHEMBL3525967, “In vitro glucuronidation of the antibacterial triclocarban and its oxidative metabolites” (Drug Metab Dispos, 2012).
